Blank lines part the entries; values can stand above or below the compound they belong to.
Tests used:
[1] = Pharmacokinetic analysis, plasma and tissue concentration; assay type: in vivo, CD1 mice; details: CD1, mouse, 1 mg/kg
KP-4 transplanted tumor = assay: KP-4 xenograft, 6 days of treatment followed by 3 days off-drug; assay type: in vivo, BALB/c Nude mice; details: compared with vehicle group
MCL-1 = MCL-1 protein in KP-4 transplanted tumor homogenate; assay type: in vivo, BALB/c Nude mice; details: KP-4 xenograft, BS-HH-002 5.4 mg/kg, versus vehicle group
Summary of the method: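 The model was KP-4 subcutaneous xenografts in BALB/c Nude mice. Tumors from at least five mice in each of the vehicle, gemcitabine and test compound (5.4 mg/kg) groups were analysed. MCL-1 and BCL-XL protein levels were measured by Western blot with β-actin or β-Tubulin as internal reference.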

TIP30/CC3 = assay: Immunofluorescence of TIP30/CC3 in KP-4 tumor sections; assay type: in vivo, BALB/c Nude mice; details: BS-HH-002 at 3.0 mg/kg, p = 0.004, p = 0.461

concentration at 2 h ([1]; bone marrow, po): 669 ng/mL
concentration at 8 h ([1]; bone marrow, po): 48.6 ng/mL
concentration at 0.5 h ([1]; bone marrow, sc): 141 ng/mL
concentration at 2 h ([1]; bone marrow, sc): 412 ng/mL
concentration at 8 h ([1]; bone marrow, sc): 43.5 ng/mL
concentration at 0.5 h ([1]; brain, sc): 11 ng/mL
concentration at 2 h ([1]; brain, sc): 6.37 ng/mL
concentration at 8 h ([1]; brain, sc): 4.97 ng/mL
concentration at 0.5 h ([1]; esophagus, po): 607 ng/mL
concentration at 0.5 h ([1]; esophagus, sc): 138 ng/mL
concentration at 2 h ([1]; esophagus, sc): 185 ng/mL
concentration at 8 h ([1]; esophagus, sc): 52.6 ng/mL
concentration at 0.5 h ([1]; heart, po): 125 ng/mL
concentration at 2 h ([1]; heart, po): 321 ng/mL
concentration at 8 h ([1]; heart, po): 156 ng/mL
concentration at 0.5 h ([1]; heart, sc): 541 ng/mL
concentration at 2 h ([1]; heart, sc): 254 ng/mL
concentration at 8 h ([1]; heart, sc): 115 ng/mL
concentration at 0.5 h ([1]; kidney, po): 25.4 ng/mL
concentration at 2 h ([1]; kidney, po): 117 ng/mL
concentration at 8 h ([1]; kidney, po): 33.5 ng/mL
concentration at 0.5 h ([1]; kidney, sc): 2010 ng/mL
concentration at 2 h ([1]; kidney, sc): 796 ng/mL
concentration at 8 h ([1]; kidney, sc): 95.6 ng/mL
concentration at 24 h ([1]; kidney, sc): 5.04 ng/mL
concentration at 0.5 h ([1]; large intestine, po): 105 ng/mL
concentration at 2 h ([1]; large intestine, po): 528 ng/mL
concentration at 8 h ([1]; large intestine, po): 689 ng/mL
concentration at 0.5 h ([1]; large intestine, sc): 1030 ng/mL
concentration at 2 h ([1]; large intestine, sc): 807 ng/mL
concentration at 8 h ([1]; large intestine, sc): 502 ng/mL
concentration at 24 h ([1]; large intestine, sc): 35.4 ng/mL
concentration at 0.5 h ([1]; liver, po): 184 ng/mL
concentration at 2 h ([1]; liver, po): 296 ng/mL
concentration at 8 h ([1]; liver, po): 173 ng/mL
concentration at 0.5 h ([1]; liver, sc): 983 ng/mL
concentration at 2 h ([1]; liver, sc): 615 ng/mL
concentration at 8 h ([1]; liver, sc): 80.2 ng/mL
concentration at 24 h ([1]; liver, sc): 4.53 ng/mL
concentration at 0.5 h ([1]; lung, po): 135 ng/mL
concentration at 2 h ([1]; lung, po): 807 ng/mL
concentration at 8 h ([1]; lung, po): 73.6 ng/mL
concentration at 0.5 h ([1]; lung, sc): 693 ng/mL
concentration at 2 h ([1]; lung, sc): 287 ng/mL
concentration at 8 h ([1]; lung, sc): 62.5 ng/mL
concentration at 24 h ([1]; lung, sc): 5.8 ng/mL
concentration at 0.5 h ([1]; pancreas, po): 85.8 ng/mL
concentration at 2 h ([1]; pancreas, po): 228 ng/mL
concentration at 8 h ([1]; pancreas, po): 211 ng/mL
concentration at 24 h ([1]; pancreas, po): 4.86 ng/mL
concentration at 0.5 h ([1]; pancreas, sc): 753 ng/mL
concentration at 2 h ([1]; pancreas, sc): 512 ng/mL
concentration at 8 h ([1]; pancreas, sc): 215 ng/mL
concentration at 24 h ([1]; pancreas, sc): 5.62 ng/mL
concentration at 0.5 h ([1]; plasma, po): 14.8 ng/mL
concentration at 2 h ([1]; plasma, po): 47.7 ng/mL
concentration at 8 h ([1]; plasma, po): 13.7 ng/mL
concentration at 0.5 h ([1]; plasma, sc): 166 ng/mL
concentration at 2 h ([1]; plasma, sc): 48.9 ng/mL
concentration at 8 h ([1]; plasma, sc): 11.1 ng/mL
concentration at 24 h ([1]; plasma, sc): 0.929 ng/mL
concentration at 0.5 h ([1]; spleen, po): 184 ng/mL
concentration at 2 h ([1]; spleen, po): 742 ng/mL
concentration at 8 h ([1]; spleen, po): 225 ng/mL
concentration at 0.5 h ([1]; spleen, sc): 1990 ng/mL
concentration at 2 h ([1]; spleen, sc): 1290 ng/mL
concentration at 8 h ([1]; spleen, sc): 282 ng/mL
concentration at 24 h ([1]; spleen, sc): 16.5 ng/mL
concentration at 0.5 h ([1]; stomach, po): 1360 ng/mL
concentration at 2 h ([1]; stomach, po): 806 ng/mL
concentration at 8 h ([1]; stomach, po): 870 ng/mL
concentration at 0.5 h ([1]; stomach, sc): 999 ng/mL
concentration at 2 h ([1]; stomach, sc): 587 ng/mL
concentration at 8 h ([1]; stomach, sc): 128 ng/mL
concentration at 24 h ([1]; stomach, sc): 9.84 ng/mL
SMILES: COC(=O)C[C@](O)(CCCC(C)(C)O)C(=O)O[C@@H]1C(OC)=C[C@]23CCCN2CCc2cc4c(cc2[C@H]13)OCO4 [HHT, homoharringtonine]

SMILES: Nc1ccn([C@@H]2O[C@H](CO)[C@@H](O)C2(F)F)c(=O)n1 [gemcitabine, Gemcitabine]
tumor volume (KP-4 transplanted tumor): decreased significantly
MCL-1 protein level in tumor cells (MCL-1): no significant difference
CC3 protein expression (TIP30/CC3): significantly increased
